Experiment [1] concerns the target T1, Kappa-type opioid receptor (Cavia porcellus, UniProt P41144). Kind of experiment: Inhibition of [3H]U-69593 binding to Opioid receptor kappa 1 of guinea pig membranes.
Experiment [2] deals with Delta-type opioid receptor (Rattus norvegicus, UniProt P33533). Put plainly: Inhibition of [3H]-DADLE binding to Opioid receptor delta 1 of rat brain membranes. The experiment is classed as cell membranes, Membrane.
Experiment [3] has as its target Mu-type opioid receptor (Rattus norvegicus, UniProt P33535). Kind of experiment: Inhibition of [3H]DAMGO binding to Opioid receptor mu 1 of rat brain membranes. The experiment is classed as cell membranes, Membrane.
In experiment [4] the target is Mu-type opioid receptor (Cavia porcellus, UniProt P97266). Put plainly: The compound was tested for antagonist activity by selective inhibition of [35S]GTP-gamma-S, binding to Opioid receptor mu 1 in Guinea pig caudate stimulated by DAMGO[mu]. The experiment is classed as functional. In a few lines:
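Guinea pig caudate putamen membranes (10 μg/tube) in 50 mM Tris-HCl pH 7.7, 0.1% BSA. Final: 100 mM NaCl, 5 mM MgCl2, 1 mM EDTA, 1 mM DTT, 100 μM GDP, 0.05–0.1 nM [35S]GTP-γ-S, agonist 500 nM or 10 μM, ≥10 antagonist concentrations; 4 h, filtration.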
In general terms: Binding of GTPγS marks nucleotide exchange on a G protein.

Experiment [5] concerns the target T1, Kappa-type opioid receptor. Put plainly: The compound was tested for antagonist activity by selective inhibition of [35S]GTP-gamma-S, binding in Guinea pig caudate stimulated by U69,593 to Opioid receptor kappa 1. The experiment is classed as functional.

A value given as a limit tells only on which side of the number the result lay.

Sequence of Mu-type opioid receptor (Rattus norvegicus, UniProt P33535) (P33535 whole entry): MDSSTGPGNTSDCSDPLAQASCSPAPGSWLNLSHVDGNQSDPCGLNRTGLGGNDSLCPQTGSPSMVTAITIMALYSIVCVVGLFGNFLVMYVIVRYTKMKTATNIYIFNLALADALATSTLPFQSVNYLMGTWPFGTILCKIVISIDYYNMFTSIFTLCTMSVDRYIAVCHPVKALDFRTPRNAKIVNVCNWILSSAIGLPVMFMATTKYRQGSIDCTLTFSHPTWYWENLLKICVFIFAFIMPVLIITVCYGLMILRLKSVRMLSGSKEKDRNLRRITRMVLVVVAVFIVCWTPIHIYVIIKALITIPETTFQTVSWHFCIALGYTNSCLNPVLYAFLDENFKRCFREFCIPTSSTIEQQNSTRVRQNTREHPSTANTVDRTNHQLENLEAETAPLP
T1 sequence (P41144 whole entry): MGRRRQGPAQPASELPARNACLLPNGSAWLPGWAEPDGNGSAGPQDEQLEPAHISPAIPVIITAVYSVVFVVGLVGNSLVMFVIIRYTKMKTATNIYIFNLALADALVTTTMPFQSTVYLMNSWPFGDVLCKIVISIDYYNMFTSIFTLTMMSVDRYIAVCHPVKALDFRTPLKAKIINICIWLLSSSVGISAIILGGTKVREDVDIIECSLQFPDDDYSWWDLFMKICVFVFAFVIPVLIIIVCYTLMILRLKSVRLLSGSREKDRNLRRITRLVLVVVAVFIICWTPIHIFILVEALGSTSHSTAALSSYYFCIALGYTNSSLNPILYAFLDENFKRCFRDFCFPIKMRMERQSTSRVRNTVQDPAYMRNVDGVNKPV
Sequence of Mu-type opioid receptor (Cavia porcellus, UniProt P97266) (P97266 whole entry): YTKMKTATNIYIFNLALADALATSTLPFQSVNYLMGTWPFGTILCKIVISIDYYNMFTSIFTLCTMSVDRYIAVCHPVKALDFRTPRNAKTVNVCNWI
Sequence of Delta-type opioid receptor (P33533 whole entry): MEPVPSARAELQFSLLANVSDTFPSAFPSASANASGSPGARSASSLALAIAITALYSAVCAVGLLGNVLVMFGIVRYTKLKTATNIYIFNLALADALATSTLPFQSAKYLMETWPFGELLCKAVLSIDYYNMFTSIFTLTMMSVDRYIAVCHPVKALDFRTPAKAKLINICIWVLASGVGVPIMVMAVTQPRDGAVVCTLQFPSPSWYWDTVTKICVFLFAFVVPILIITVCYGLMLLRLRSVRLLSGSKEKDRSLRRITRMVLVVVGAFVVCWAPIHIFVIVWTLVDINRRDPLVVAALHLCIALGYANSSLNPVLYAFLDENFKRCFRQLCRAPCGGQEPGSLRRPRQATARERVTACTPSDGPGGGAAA

Take `C[C@H]1CN(C[C@@H]2C[C@H]2c2ccccc2)CC[C@@]1(C)c1cccc(O)c1`: the Ki – broadly, a dissociation constant, usually derived from enzyme kinetics or from competition with a known ligand – was found to be 81.8 nM in experiment [1], 709 nM in experiment [2] and 1.75 nM in experiment [3].
`C[C@H]1CN(C2CCCC2)CC[C@@]1(C)c1cccc(O)c1`: the Ki in experiment [1] was 199 nM; in experiment [2], above 7300 nM; in experiment [3], 444 nM.
In the case of `C[C@H]1CN(CC[C@H](O)C2CCCCC2)CC[C@@]1(C)c1cccc(O)c1`, the Ki in experiment [4] came out at 0.021 nM; in experiment [1] it was 28 nM; in experiment [2], 198 nM; in experiment [5], 0.33 nM; in experiment [3], 0.32 nM.
With `C[C@H]1CN(Cc2cc3ccccc3s2)CC[C@@]1(C)c1cccc(O)c1`, the Ki is above 690 nM in experiment [1], 1580 nM in experiment [2] and 21.2 nM in experiment [3].
The corresponding values for `C[C@H]1CN(C2CCCC(O)(c3ccccc3)C2)CC[C@@]1(C)c1cccc(O)c1` (stereo partly drawn) are 674 nM, above 7300 nM and 203 nM.
Regarding `C[C@H]1CN(C/C=C/c2ccccc2Cl)CC[C@@]1(C)c1cccc(O)c1`, the Ki stood at 0.026 nM in experiment [4]; 35.8 nM in experiment [1]; 168 nM in experiment [2]; 0.567 nM in experiment [5]; 1.12 nM in experiment [3].
The corresponding values for `C[C@H]1CN(C/C=C/c2ccccc2)CC[C@@]1(C)c1cccc(O)c1` are 0.039 nM, 122 nM, 322 nM, 1.04 nM and 0.74 nM.
As for `Cc1ccccc1/C=C/CN1CC[C@@](C)(c2cccc(O)c2)[C@@H](C)C1`, the Ki in experiment [4] turned out to be 0.013 nM; in experiment [1] it was 38.9 nM; in experiment [2], 142 nM; in experiment [5] it was 0.17 nM; in experiment [3] it was 0.86 nM.
Regarding `C[C@H]1CN(C2CCCC(O)C2)CC[C@@]1(C)c1cccc(O)c1` (stereo partly drawn), the inhibition constant (Ki) is 1150 nM in experiment [1] and above 7300 nM in experiment [2].
With `C[C@H]1CN(Cc2cc3ccccc3o2)CC[C@@]1(C)c1cccc(O)c1`, the figures for the inhibition constant Ki in experiment [1], in experiment [2] and in experiment [3] were above 690 nM, 1450 nM and 22.2 nM, respectively.
In the same order, the values of `C[C@H]1CN(C2CCCCC2)CC[C@@]1(C)c1cccc(O)c1` are 315 nM, above 7300 nM and 1280 nM.
In the same order, the values of `C[C@H]1CN(C/C=C\c2ccccc2)CC[C@@]1(C)c1cccc(O)c1` are 298 nM, 931 nM and 11.4 nM.

The values above are taken from ChEMBL document CHEMBL1131238, “Investigation of the N-substituent conformation governing potency and mu receptor subtype-selectivity in (+)-(3R, 4R)-dimethyl-4-(3-hydroxyphenyl)piperidine opioid antagonists” (J Med Chem, 1998).
